Converted amounts (≈) assume the structure as drawn.
Experiments:
Assay type in all cases: functional
Acinetobacter pittii [1] = assay: Antibacterial activity against Acinetobacter genomosp. 3 isolate 195 by Etest method in presence of cloxacillin and efflux pump inhibitor PAN
Escherichia coli [2] = assay: Antibacterial activity against Escherichia coli DH5alpha carrying ampC gene of Acinetobacter genomosp. 3 isolate 103 by Etest method
In short: (§1)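 E. coli DH5α expressing the AG3 isolate ampC gene, PCR-amplified (high-fidelity system, 28 cycles) and cloned into BamHI/HindIII sites of pBGS18 (kanamycin marker) under the CTX-M-14 β-lactamase promoter. Grown at 37°C in LB, with kanamycin 50 µg/ml when needed. β-Lactam MICs determined by Etest per the manufacturer's instructions.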

Escherichia coli [3] = assay: Antibacterial activity against Escherichia coli DH5alpha carrying ampC gene of Acinetobacter genomosp. 3 isolate 69 by Etest method; in short: as §1
Acinetobacter pittii [4] = assay: Antibacterial activity against Acinetobacter genomosp. 3 isolate 21 by Etest method in presence of efflux pump inhibitor PAN
Acinetobacter pittii [5] = assay: Antibacterial activity against Acinetobacter genomosp. 3 isolate 90 by Etest method in presence of efflux pump inhibitor CCCP
Acinetobacter pittii [6] = assay: Antibacterial activity against Acinetobacter genomosp. 3 isolate 103 by Etest method in presence of cloxacillin and efflux pump inhibitor CCCP
Acinetobacter pittii [7] = assay: Antibacterial activity against Acinetobacter genomosp. 3 isolate 103 by Etest method
In short: (§2)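 MICs for AG3 clinical isolates were read by Etest following the manufacturer's instructions. Isolates were stored at –80°C in 10% Brucella glycerol broth before testing.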

Escherichia coli [8] = assay: Antibacterial activity against Escherichia coli DH5alpha carrying ampC gene of Acinetobacter genomosp. 3 isolate 109 by Etest method; in short: as §1
Acinetobacter pittii [9] = assay: Antibacterial activity against Acinetobacter genomosp. 3 isolate 69 by Etest method in presence of cloxacillin and efflux pump inhibitor PAN
Acinetobacter pittii [10] = assay: Antibacterial activity against Acinetobacter genomosp. 3 isolate 67 by Etest method in presence of cloxacillin and efflux pump inhibitor CCCP
Acinetobacter pittii [11] = assay: Antibacterial activity against Acinetobacter genomosp. 3 isolate 67 by Etest method; in short: as §2
Acinetobacter pittii [12] = assay: Antibacterial activity against Acinetobacter genomosp. 3 isolate 109 by Etest method in presence of efflux pump inhibitor PAN
Acinetobacter pittii [13] = assay: Antibacterial activity against Acinetobacter genomosp. 3 isolate 243 by Etest method in presence of cloxacillin; in short: as §2
Acinetobacter pittii [14] = assay: Antibacterial activity against Acinetobacter genomosp. 3 isolate 60 by Etest method in presence of efflux pump inhibitor PAN
Acinetobacter pittii [15] = assay: Antibacterial activity against Acinetobacter genomosp. 3 isolate 195 by Etest method in presence of efflux pump inhibitor PAN
Acinetobacter pittii [16] = assay: Antibacterial activity against Acinetobacter genomosp. 3 isolate 128 by Etest method; in short: as §2
Acinetobacter pittii [17] = assay: Antibacterial activity against Acinetobacter genomosp. 3 isolate 128 by Etest method in presence of cloxacillin; in short: as §2
Acinetobacter pittii [18] = assay: Antibacterial activity against Acinetobacter genomosp. 3 isolate 60 by Etest method; in short: as §2
Acinetobacter pittii [19] = assay: Antibacterial activity against Acinetobacter genomosp. 3 isolate 109 by Etest method; in short: as §2
Acinetobacter pittii [20] = assay: Antibacterial activity against Acinetobacter genomosp. 3 isolate 56 by Etest method in presence of cloxacillin and efflux pump inhibitor PAN
Acinetobacter pittii [21] = assay: Antibacterial activity against Acinetobacter genomosp. 3 isolate 56 by Etest method in presence of cloxacillin and efflux pump inhibitor CCCP
Acinetobacter pittii [22] = assay: Antibacterial activity against Acinetobacter genomosp. 3 isolate 90 by Etest method; in short: as §2
Acinetobacter pittii [23] = assay: Antibacterial activity against Acinetobacter genomosp. 3 isolate 20 by Etest method in presence of cloxacillin and efflux pump inhibitor PAN
Acinetobacter pittii [24] = assay: Antibacterial activity against Acinetobacter genomosp. 3 isolate 14 by Etest method in presence of cloxacillin; in short: as §2
Escherichia coli [25] = assay: Antibacterial activity against Escherichia coli DH5alpha by Etest method
In short: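 E. coli DH5α host strain, grown at 37°C in LB medium. MICs of β-lactams determined by Etest following the manufacturer's instructions.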

Acinetobacter pittii [26] = assay: Antibacterial activity against Acinetobacter genomosp. 3 isolate 109 by Etest method in presence of cloxacillin and efflux pump inhibitor CCCP
Escherichia coli [27] = assay: Antibacterial activity against Escherichia coli DH5alpha carrying ampC gene of Acinetobacter genomosp. 3 isolate 56 by Etest method; in short: as §1
Acinetobacter pittii [28] = assay: Antibacterial activity against Acinetobacter genomosp. 3 isolate 14 by Etest method in presence of cloxacillin and efflux pump inhibitor PAN
Acinetobacter pittii [29] = assay: Antibacterial activity against Acinetobacter genomosp. 3 isolate 69 by Etest method in presence of efflux pump inhibitor PAN
Acinetobacter pittii [30] = assay: Antibacterial activity against Acinetobacter genomosp. 3 isolate 109 by Etest method in presence of efflux pump inhibitor CCCP
Acinetobacter pittii [31] = assay: Antibacterial activity against Acinetobacter genomosp. 3 isolate 243 by Etest method in presence of efflux pump inhibitor PAN
Acinetobacter pittii [32] = assay: Antibacterial activity against Acinetobacter genomosp. 3 isolate 52 by Etest method in presence of cloxacillin and efflux pump inhibitor PAN
Acinetobacter pittii [33] = assay: Antibacterial activity against Acinetobacter genomosp. 3 isolate 128 by Etest method in presence of efflux pump inhibitor PAN
Acinetobacter pittii [34] = assay: Antibacterial activity against Acinetobacter genomosp. 3 isolate 14 by Etest method in presence of efflux pump inhibitor CCCP
Acinetobacter pittii [35] = assay: Antibacterial activity against Acinetobacter genomosp. 3 isolate 67 by Etest method in presence of cloxacillin and efflux pump inhibitor PAN
Acinetobacter pittii [36] = assay: Antibacterial activity against Acinetobacter genomosp. 3 isolate 243 by Etest method in presence of cloxacillin and efflux pump inhibitor PAN
Acinetobacter pittii [37] = assay: Antibacterial activity against Acinetobacter genomosp. 3 isolate 109 by Etest method in presence of cloxacillin; in short: as §2
Acinetobacter pittii [38] = assay: Antibacterial activity against Acinetobacter genomosp. 3 isolate 20 by Etest method in presence of cloxacillin; in short: as §2
Acinetobacter pittii [39] = assay: Antibacterial activity against Acinetobacter genomosp. 3 isolate 243 by Etest method in presence of cloxacillin and efflux pump inhibitor CCCP
Acinetobacter pittii [40] = assay: Antibacterial activity against Acinetobacter genomosp. 3 isolate 67 by Etest method in presence of efflux pump inhibitor CCCP
Acinetobacter pittii [41] = assay: Antibacterial activity against Acinetobacter genomosp. 3 isolate 52 by Etest method in presence of efflux pump inhibitor PAN
Acinetobacter pittii [42] = assay: Antibacterial activity against Acinetobacter genomosp. 3 isolate 65 by Etest method in presence of cloxacillin and efflux pump inhibitor CCCP
Acinetobacter pittii [43] = assay: Antibacterial activity against Acinetobacter genomosp. 3 isolate 243 by Etest method; in short: as §2
Acinetobacter pittii [44] = assay: Antibacterial activity against Acinetobacter genomosp. 3 isolate 21 by Etest method in presence of cloxacillin; in short: as §2
Escherichia coli [45] = assay: Antibacterial activity against Escherichia coli DH5alpha carrying ampC gene of Acinetobacter genomosp. 3 isolate 20 by Etest method; in short: as §1
Acinetobacter pittii [46] = assay: Antibacterial activity against Acinetobacter genomosp. 3 isolate 21 by Etest method in presence of cloxacillin and efflux pump inhibitor CCCP
Acinetobacter pittii [47] = assay: Antibacterial activity against Acinetobacter genomosp. 3 isolate 52 by Etest method in presence of cloxacillin and efflux pump inhibitor CCCP
Acinetobacter pittii [48] = assay: Antibacterial activity against Acinetobacter genomosp. 3 isolate 14 by Etest method in presence of cloxacillin and efflux pump inhibitor […]
Acinetobacter pittii [49] = assay: Antibacterial activity against Acinetobacter genomosp. 3 isolate 52 by Etest method of efflux pump inhibitor CCCP

C[C@@H](O)[C@H]1C(=O)N2C(C(=O)O)=C(S[C@@H]3CN[C@H](C(=O)N(C)C)C3)[C@H](C)[C@H]12 [MEROPENEM]
MIC (Acinetobacter pittii [1]): 1 µg/mL
MIC (Escherichia coli [2]): 0.023 µg/mL (≈ 0.06 µM)
MIC (Escherichia coli [3]): 0.023 µg/mL (≈ 0.06 µM)
MIC (Acinetobacter pittii [4]): 0.47 µg/mL
MIC (Acinetobacter pittii [5]): 1.5 µg/mL
MIC (Acinetobacter pittii [6]): 1 µg/mL
MIC (Acinetobacter pittii [7]): 3 µg/mL (≈ 7.82 µM)
MIC (Escherichia coli [8]): 0.032 µg/mL (≈ 0.0834 µM)
MIC (Acinetobacter pittii [9]): 0.38 µg/mL
MIC (Acinetobacter pittii [10]): 0.19 µg/mL
MIC (Acinetobacter pittii [11]): 0.5 µg/mL (≈ 1.3 µM)
MIC (Acinetobacter pittii [12]): 0.25 µg/mL
MIC (Acinetobacter pittii [13]): 0.125 µg/mL
MIC (Acinetobacter pittii [14]): 0.19 µg/mL
MIC (Acinetobacter pittii [15]): 1 µg/mL
MIC (Acinetobacter pittii [16]): 0.19 µg/mL (≈ 0.495 µM)
MIC (Acinetobacter pittii [17]): 0.25 µg/mL
MIC (Acinetobacter pittii [18]): 0.75 µg/mL (≈ 1.96 µM)
MIC (Acinetobacter pittii [19]): 0.38 µg/mL (≈ 0.991 µM)
MIC (Acinetobacter pittii [20]): 0.38 µg/mL
MIC (Acinetobacter pittii [21]): 0.125 µg/mL
MIC (Acinetobacter pittii [22]): 0.75 µg/mL (≈ 1.96 µM)
MIC (Acinetobacter pittii [23]): 3 µg/mL
MIC (Acinetobacter pittii [24]): 0.25 µg/mL
MIC (Escherichia coli [25]): 0.008 µg/mL (≈ 0.0209 µM)
MIC (Acinetobacter pittii [26]): 0.19 µg/mL
MIC (Escherichia coli [27]): 0.023 µg/mL (≈ 0.06 µM)
MIC (Acinetobacter pittii [28]): 0.38 µg/mL
MIC (Acinetobacter pittii [29]): 0.25 µg/mL
MIC (Acinetobacter pittii [30]): 0.25 µg/mL
MIC (Acinetobacter pittii [31]): 0.19 µg/mL
MIC (Acinetobacter pittii [32]): 0.5 µg/mL
MIC (Acinetobacter pittii [33]): 0.125 µg/mL
MIC (Acinetobacter pittii [34]): 0.25 µg/mL
MIC (Acinetobacter pittii [35]): 0.25 µg/mL
MIC (Acinetobacter pittii [36]): 0.19 µg/mL
MIC (Acinetobacter pittii [37]): 0.25 µg/mL
MIC (Acinetobacter pittii [38]): 3 µg/mL
MIC (Acinetobacter pittii [39]): 0.094 µg/mL
MIC (Acinetobacter pittii [40]): 0.25 µg/mL
MIC (Acinetobacter pittii [41]): 0.38 µg/mL
MIC (Acinetobacter pittii [42]): 0.19 µg/mL
MIC (Acinetobacter pittii [43]): 0.25 µg/mL (≈ 0.652 µM)
MIC (Acinetobacter pittii [44]): 0.5 µg/mL
MIC (Escherichia coli [45]): 0.023 µg/mL (≈ 0.06 µM)
MIC (Acinetobacter pittii [46]): 0.25 µg/mL
MIC (Acinetobacter pittii [47]): 0.094 µg/mL
MIC (Acinetobacter pittii [48]): 0.25 µg/mL
MIC (Acinetobacter pittii [49]): 0.38 µg/mL (≈ 0.991 µM)

CC(=O)OCC1=C(C(=O)O)N2C(=O)[C@@H](NC(=O)Cc3cccs3)[C@H]2SC1 [CEPHALOTHIN]
MIC (Acinetobacter pittii [1]): > 256 µg/mL
MIC (Escherichia coli [2]): > 256 µg/mL
MIC (Escherichia coli [3]): > 256 µg/mL
MIC (Acinetobacter pittii [4]): > 256 µg/mL
MIC (Acinetobacter pittii [5]): > 256 µg/mL
MIC (Acinetobacter pittii [6]): 24 µg/mL
MIC (Acinetobacter pittii [7]): > 256 µg/mL
MIC (Escherichia coli [8]): > 256 µg/mL
MIC (Acinetobacter pittii [9]): > 256 µg/mL
MIC (Acinetobacter pittii [10]): 24 µg/mL
MIC (Acinetobacter pittii [11]): > 256 µg/mL
MIC (Acinetobacter pittii [12]): > 256 µg/mL
MIC (Acinetobacter pittii [13]): 192 µg/mL
MIC (Acinetobacter pittii [14]): > 256 µg/mL
MIC (Acinetobacter pittii [15]): > 256 µg/mL
MIC (Acinetobacter pittii [16]): > 256 µg/mL
MIC (Acinetobacter pittii [17]): 48 µg/mL
MIC (Acinetobacter pittii [18]): > 256 µg/mL
MIC (Acinetobacter pittii [19]): > 256 µg/mL
MIC (Acinetobacter pittii [20]): > 256 µg/mL
MIC (Acinetobacter pittii [21]): 16 µg/mL
MIC (Acinetobacter pittii [22]): > 256 µg/mL
MIC (Acinetobacter pittii [23]): > 256 µg/mL
MIC (Acinetobacter pittii [24]): 128 µg/mL
MIC (Escherichia coli [25]): 3 µg/mL (≈ 7.57 µM)
MIC (Acinetobacter pittii [26]): 24 µg/mL
MIC (Escherichia coli [27]): > 256 µg/mL
MIC (Acinetobacter pittii [28]): 128 µg/mL
MIC (Acinetobacter pittii [29]): > 256 µg/mL
MIC (Acinetobacter pittii [30]): > 256 µg/mL
MIC (Acinetobacter pittii [31]): > 256 µg/mL
MIC (Acinetobacter pittii [32]): > 256 µg/mL
MIC (Acinetobacter pittii [33]): > 256 µg/mL
MIC (Acinetobacter pittii [34]): > 256 µg/mL
MIC (Acinetobacter pittii [35]): 128 µg/mL
MIC (Acinetobacter pittii [36]): 192 µg/mL
MIC (Acinetobacter pittii [37]): 128 µg/mL
MIC (Acinetobacter pittii [38]): > 256 µg/mL
MIC (Acinetobacter pittii [39]): 12 µg/mL
MIC (Acinetobacter pittii [40]): 192 µg/mL
MIC (Acinetobacter pittii [41]): > 256 µg/mL
MIC (Acinetobacter pittii [42]): 24 µg/mL
MIC (Acinetobacter pittii [43]): > 256 µg/mL
MIC (Acinetobacter pittii [44]): > 256 µg/mL
MIC (Escherichia coli [45]): > 256 µg/mL
MIC (Acinetobacter pittii [46]): 48 µg/mL
MIC (Acinetobacter pittii [47]): 12 µg/mL
MIC (Acinetobacter pittii [48]): 24 µg/mL
MIC (Acinetobacter pittii [49]): > 256 µg/mL

— ChEMBL document CHEMBL1649124, “Genetic variability among ampC genes from acinetobacter genomic species 3” (Antimicrob Agents Chemother, 2009)
